According to ChEMBL document CHEMBL1149129, “Design and synthesis of 3'- and 5'-O-(3-benzenesulfonylfuroxan-4-yl)-2'-deoxyuridines: biological evaluation as hybrid nitric oxide donor-nucleoside anticancer agents” (2004):

What was measured:
143B [1] = assay: In vitro cell cytotoxicity was determined against 143B cell line; assay type: functional; conditions: Homo sapiens
In short: (§1)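 Human 143B or 143B-LTK cells were grown in complete MEME with 10% FBS and seeded at 8×10^2 cells/well. After 24 h at 37 °C in 5% CO2, compound in medium was added and cells were incubated 3 days. Viability was read by MTT (4 h), with formazan dissolved in DMSO and A540 corrected for blanks. CC50 is the concentration cutting A540 to 50% of control (mean, n = 6).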

KBALB-STK = assay: In vitro cell cytotoxicity was determined against KBALB-STK cell line; assay type: functional; conditions: Mus musculus
In short: (§2)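 Murine KBALB or KBALB-STK cells, or Hs578Bst human fibroblasts, were grown in complete DMEM with 10% FBS and seeded at 8×10^2 cells/well. After 24 h at 37 °C in 5% CO2, compound in medium was added for 3 days. MTT was added for 4 h, formazan dissolved in DMSO, and blank-corrected A540 read. CC50 is 50% of control A540 (mean, n = 6).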

[2] = In vitro percent nitric oxide released from the test compound was determined as the percent of nitrite (NO2-) produced in the present of L-cysteine in Phosphate buffer saline at 16 hr; assay type: functional
In short: (§3)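 Equal volumes of 0.2 mM compound and freshly prepared 3.6 mM L-cysteine, each in 0.1 M phosphate buffer, pH 7.4, were mixed and incubated at 37 °C for 1 or 16 h in the absence of air. After 10 min air exposure at 25 °C, an equal volume of Griess reagent was added and A540 read after 10 min. Nitrite was quantified against a 0–100 µM NaNO2 curve (±SEM, n = 3).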

143B [3] = assay: In vitro cell cytotoxicity was determined against 143B-LTK cell line; assay type: functional; conditions: Homo sapiens; in short: as §1
[4] = In vitro percent nitric oxide released from the test compound was determined as the percent of nitrite (NO2-) produced in phosphate buffered saline at 16 hr; assay type: functional
In short: (§4)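 Compound (2 mM solution) in 0.1 M phosphate buffer, pH 7.4, without L-cysteine was incubated at 37 °C for 1 or 16 h in the absence of air. It was then exposed to air for 10 min at 25 °C and mixed with an equal volume of Griess reagent (sulfanilamide/N-naphthylethylenediamine). A540 was read after 10 min. Percent NO, as nitrite, came from a 0–100 µM sodium nitrite standard curve (±SEM, n = 3).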

[5] = In vitro percent nitric oxide released from the test compound was determined as the percent of nitrite (NO2-) produced in the present of L-cysteine in Phosphate buffer saline at 1 hr; assay type: functional; in short: as §3
KBALB cell line = assay: In vitro cell cytotoxicity was determined against KBALB cell line; assay type: functional; conditions: Mus musculus; in short: as §2
Hs578Bst (Homo sapiens) = assay: In vitro cell cytotoxicity was determined against Hs 578.Bst cell line
[6] = In vitro percent nitric oxide released from the test compound was determined as the percent of nitrite (NO2-) produced in phosphate buffered saline at 1 hr; assay type: functional; in short: as §4
EMT6 = assay: In vitro cell cytotoxicity was determined against EMT-6 cell line; assay type: functional; conditions: Mus musculus
In short: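 Murine EMT-6 cells in complete Waymouth medium with 12.5% FBS were plated at 8×10^2 cells/well and preincubated 24 h (37 °C, 5% CO2). Compound in medium was then given for 3 days. MTT reduction was measured over 4 h, with DMSO solubilization and blank-corrected absorbance at 540 nm. CC50 is the concentration reducing A540 to 50% of control (mean, n = 6).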

SMILES | CC50 (143B [1]) | CC50 (KBALB-STK) | NO release [2] | CC50 (143B [3]) | NO release [4] | NO release [5] | CC50 (KBALB cell line) | CC50 (Hs578Bst (Homo sapiens)) | NO release [6] | CC50 (EMT6)
Cc1cn([C@H]2C[C@H](Oc3no[n+]([O-])c3S(=O)(=O)c3ccccc3)[C@@H](CO)O2)c(=O)[nH]c1=O | 0.72 µM | 1000 nM | 77.3% | 0.88 µM | 0.4% | 39.5% | 560 nM | 2 µM | 1.4% | 2400 nM
Cc1cn([C@H]2C[C@H](O)[C@@H](CO)O2)c(=O)[nH]c1=O [DOXRIBTIMINE] | 600 µM | 650000 nM |  | 700 µM |  |  | 970000 nM |  |  | 
O=c1ccn([C@H]2C[C@H](Oc3no[n+]([O-])c3S(=O)(=O)c3ccccc3)[C@@H](CO)O2)c(=O)[nH]1 | 0.96 µM | 1700 nM | 85.8% | 2.9 µM | 0.2% | 45.6% | 790 nM | 4.8 µM | 0.9% | 80 nM
Cc1cn([C@H]2C[C@H](O)[C@@H](COc3no[n+]([O-])c3S(=O)(=O)c3ccccc3)O2)c(=O)[nH]c1=O | 3.6 µM | 4800 nM | 36.8% | 5.6 µM | 2.2% | 20.9% | 2800 nM | 6.8 µM | 2.2% | 2000 nM
O=c1[nH]c(=O)n([C@H]2C[C@H](O)[C@@H](CO)O2)cc1I [IDOXURIDINE] | 90 µM | 0.088 nM |  | 100 µM |  |  | 0.06 nM |  |  | 0.009 nM
O=c1[nH]c(=O)n([C@H]2C[C@H](Oc3no[n+]([O-])c3S(=O)(=O)c3ccccc3)[C@@H](CO)O2)cc1F | 0.24 µM | 840 nM | 73.9% | 0.84 µM | 0.2% | 41.5% | 2000 nM | 4.4 µM | 0.4% | 2000 nM
O=c1ccn([C@H]2C[C@H](O)[C@@H](COc3no[n+]([O-])c3S(=O)(=O)c3ccccc3)O2)c(=O)[nH]1 | 3.3 µM | 5400 nM | 77.9% | 6.3 µM | 0.2% | 46% | 4600 nM | 4.8 µM | 1.5% | 750 nM
O=c1[nH]c(=O)n([C@H]2C[C@H](O)[C@@H](COc3no[n+]([O-])c3S(=O)(=O)c3ccccc3)O2)cc1F | 3.2 µM | 60 nM | 68.7% | 2 µM | 0.7% | 41.6% | 48 nM | 0.076 µM | 0.8% | 60 nM
O=S(=O)(c1ccccc1)c1no[n+]([O-])c1S(=O)(=O)c1ccccc1 | 0.04 µM | 600 nM | 38.8% | 0.028 µM | 0.4% | 22.7% | 520 nM | 0.1 µM | 0.2% | 100 nM
COc1no[n+]([O-])c1S(=O)(=O)c1ccccc1 | 0.07 µM | 440 nM | 44.8% | 0.32 µM | 1% | 12.3% | 480 nM | 0.68 µM | 1.1% | 560 nM
O=c1[nH]c(=O)n([C@H]2C[C@H](Oc3no[n+]([O-])c3S(=O)(=O)c3ccccc3)[C@@H](CO)O2)cc1C(F)(F)F | 0.52 µM | 2000 nM | 78.5% | 0.48 µM | 0.4% | 48.3% | 3200 nM | 4.4 µM | 0.3% | 880 nM
O=[N+]([O-])O[C@H]1CO[C@H]2[C@@H]1OC[C@H]2O[N+](=O)[O-] [ISOSORBIDE DINITRATE] | 7000 µM | 10000 nM | 2.6% | 7400 µM | 24% | 1.9% | 97000 nM |  | 3.5% | 380000 nM
O=c1[nH]c(=O)n([C@H]2C[C@H](O)[C@@H](CO)O2)cc1F [FLOXURIDINE] |  | 100000 nM |  |  |  |  | 95000 nM |  |  | 
O=c1[nH]c(=O)n([C@H]2C[C@H](Oc3no[n+]([O-])c3S(=O)(=O)c3ccccc3)[C@@H](CO)O2)cc1I | 0.56 µM | 400 nM | 74.8% | 1.3 µM | 0.4% | 39.8% | 380 nM | 0.8 µM | 1.2% | 80 nM
O=c1[nH]c(=O)n([C@H]2C[C@H](O)[C@@H](COc3no[n+]([O-])c3S(=O)(=O)c3ccccc3)O2)cc1I | 0.54 µM | 920 nM | 71.9% | 0.71 µM | 9.9% | 28.3% | 920 nM | 0.8 µM | 9.8% | 1000 nM
